# Assay outcomes deposited in PubChem BioAssay by several laboratories.
# The list is not random: actives were taken first. Their share in the collection is about 2%.
# SR-BI HDL uptake: blocks mouse SR-BI lipid uptake from DiI-HDL; hit rate 0.96% among 320,000; Q61009; ldlA[mSR-BI] CHO cells, DiI-HDL uptake fluorescence, 3 h; inhibition, % at 12.5 µM;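 active = mean replicate inhibition of at least 70% and a set share of replicates each scoring 70 or more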;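 note: 0% = median of neutral control wells and 100% = median of positive control wells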
# Target sequence (Q61009 whole entry, looked up): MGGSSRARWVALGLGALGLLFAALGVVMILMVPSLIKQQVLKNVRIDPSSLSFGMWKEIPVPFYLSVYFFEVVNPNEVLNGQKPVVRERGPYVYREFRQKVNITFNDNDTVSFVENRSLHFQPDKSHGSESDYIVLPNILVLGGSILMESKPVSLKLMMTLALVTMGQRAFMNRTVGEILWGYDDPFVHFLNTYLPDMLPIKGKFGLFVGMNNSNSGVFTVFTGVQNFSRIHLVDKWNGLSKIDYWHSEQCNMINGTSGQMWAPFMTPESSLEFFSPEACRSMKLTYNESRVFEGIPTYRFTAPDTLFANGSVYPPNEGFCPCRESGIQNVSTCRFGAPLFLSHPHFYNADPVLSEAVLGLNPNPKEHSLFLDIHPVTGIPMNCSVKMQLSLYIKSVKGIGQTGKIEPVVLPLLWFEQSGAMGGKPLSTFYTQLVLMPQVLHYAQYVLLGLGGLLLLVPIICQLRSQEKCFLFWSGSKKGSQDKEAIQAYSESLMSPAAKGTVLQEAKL
# SR-BI uptake up: SR-BI HDL lipid transfer activation. hit rate 0.096% among 320,000. CHO ldlA[mSR-BI] cells, DiI-HDL uptake fluorescence, 3 h; 100 = double the neutral-control signal. activation, % at 12.5 µM. AID 504775;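 active = mean replicate activation of at least 60% and every replicate at or above 60%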;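 note: 0% = median plate neutral-control signal and 100% = twice that signal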
#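 System: CHO ldlA[mSR-BI] cells / Medium: HEPES-buffered (25 mM, pH 7.4) F12 plus 0.5% BSA / Probe or stimulus: labelled HDL, 10 µg/mL / Doses: single compound concentration, delivered by pin transfer / Schedule: 3 h, 37 °C / Measured by: DiI fluorescence, bottom read / Measure: cell-associated DiI fluorescence as measure of HDL uptake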
# XiGFP reactiv: X-chromosome reactivation activator; AID 743238; XiGFP mouse fibroblasts, % GFP-positive cells imaging, 3 d; cells co-treated with 5-aza-dC sensitizer; scaled so ellipticine positive control = 100%; hit rate 0.055% among 360,000; activation, % at 7.58 µM;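 active = mean normalized replicate activation at least 10% and every replicate at or above 10%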;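 note: 0% = median of on-plate neutral control wells and 100% = ellipticine 6 µM median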
#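 System: 68-5-11 XiGFP fibroblast line | Buffer or medium: DMEM containing 5-aza-dC | Compound: Single point | Times: Compounds 3 days, fix/stain 15 min at room temperature | Benchmarks: Positive control ellipticine, 6 µM final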
# NSD2 inh: NSD2 (human) methyltransferase inhibition | inhibition, % at 12.5 µM | hit rate 0.54% among 310,000 | NSD2 peptide methylation, AlphaScreen, 120 min; in the data active = inhibition above about 50%
# sPLA2-III inh: Inhibits HGIII-sPLA2 liposome hydrolysis, primary screen | Q9NZ20 | QFRET BODIPY PC-A2 liposome hydrolysis, fluorescence | inhibition, % at 12.2 µM | hit rate 0.56% among 370,000;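 active = inhibition above mean plus 3 SD of compounds lying within the high and low control bounds, cut at about 19% in these data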;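 note: 0% = median of test compound wells and 100% = no enzyme DMSO wells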
# ARNT TACC3 PPI: disruptors of human ARNT/TACC3 interaction | inhibition, % at 9.99 µM | AID 623870 | AlphaScreen His-ARNT PAS-B/GST-TACC3 binding, luminescence; TACC3 fragment carries E629A point mutation | Q9Y6A5 | hit rate 0.66% among 390,000;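 active = mean inhibition of replicates at least 50% and at least half of replicates each reaching 50%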;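 note: 0% = complete ARNT plus TACC3 wells and 100% = ARNT alone without TACC3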
# An asterisk follows results filed as active; i = inactive; / = no result shown; + = active, no number.
SMILES,SR-BI HDL uptake,SR-BI uptake up,XiGFP reactiv,NSD2 inh,sPLA2-III inh,ARNT TACC3 PPI
Cc1cccc(N=NC(=S)NNc2cccc(C)c2)c1,7,-7,0,/,27*,/
Cc1[nH]c(=O)[nH]c(=O)c1/C=N/NC(=O)[C@H](CC(C)C)NC(=O)OC(C)(C)C,-26,26,/,1,-4,24
Cn1nc(-c2ccc(Cl)cc2)c2cc(C(=O)NCCN3CCOCC3)sc21,86*,-86,1,/,17,29
O=C(CC1S/C(=N/N=C/c2cccs2)NC1=O)Nc1ccccc1F (centres undefined),80*,-80,0,3,0,20
CCCNC1=C(N(C(C)=O)c2cccc(F)c2)C(=O)c2ccccc2C1=O,-2,2,1,78*,-10,7
CCN1C(=O)CSC1=NC1C2CC3CC(C2)CC1C3 (centres undefined),11,-11,/,-2,5,-6
COc1ccccc1Nc1nc(-c2ccc3c(c2)NC(=O)CO3)cs1,78*,-78,0,-4,-9,/
CCN1C(=O)/C(=c2\o/c(=C3\C=Cc4ccccc4N3CC)c(=O)n2CC)SC1=S,11,-11,/,8,2,-3
CCOC(=O)C1=C(CC)Nc2ccccc2N=C1NC(=O)CCN1C(=O)C2CCCCC2C1=O (centres undefined),0,0,1,-1,3,-13
Cc1ccc(NC(=O)CSc2nc3ccccc3c(=O)n2CC2CCCO2)cc1 (centres undefined),-10,10,0,-1,4,-5
COc1ccc(NC(=O)CSc2nc3ccccc3c(=O)n2CCC(=O)N2CCCCC2)cc1,-5,5,/,1,2,7
O=C(C[C@@H]1CC[C@@H]2[C@H](COC[C@@H](O)CN2C(=O)c2ccncc2)O1)NCc1cccc(F)c1,/,/,0,/,/,2
Cc1nc(C)c(-c2nnc(-c3ccc(C(C)(C)C)cc3)o2)cc1C(=O)NN,81*,-81,/,-3,7,-3
Cc1ccc(OCC(=O)N2CCN(c3nnc(-c4ccc(C)cc4)c4ccccc34)CC2)cc1,78*,-78,/,5,4,5
Cc1ccc(Cn2cc(/C=N/NC(=O)Cc3nnc(NC(=O)c4ccc(C)cc4)s3)c3ccccc32)cc1,78*,-78,0,-3,0,-18
COc1ccc(CN2C(=O)c3ccccc3C2c2nnnn2Cc2ccccc2)cc1 (centres undefined),/,/,0,/,0,/
CCOC(=O)c1c(NC(=O)c2c(-c3ccccc3)noc2C)sc(C)c1-c1ccccc1,75*,-75,/,-2,-3,0
COc1ccc(NC(=O)CSc2nnc(NC(=O)c3ccco3)s2)cc1,-1,1,1,-4,4,1
COc1cc(/C=N/n2c(C)nc3ccccc3c2=O)ccc1O,i,507*,0,-2,-1,2
CC(=O)Nc1cc(C(=O)N2CCCC2)ccc1S(=O)(=O)c1ccc(C)cc1,-7,7,/,/,17,3
C[C@H](CO)N1C[C@H](C)[C@@H](CN(C)C(=O)c2ccncc2)OCCCC[C@H](C)Oc2ccc(NC(=O)Cc3ccccc3)cc2C1=O,/,/,0,/,/,+
CCOC(=O)c1sc(NC(=O)CSc2nc3c(cc2C#N)CCCCCC3)c(C#N)c1C,75*,-75,/,1,5,-4
Cc1ccc(C(=O)N/C(=C\c2cccs2)C(=O)NCCCn2ccnc2)cc1C,-10,10,/,-1,-5,71*
Cc1cccc(/C=C/c2onc(C)c2S(=O)(=O)N2CCC(C(=O)NC(C)(C)C)CC2)c1,77*,-77,0,/,-7,-6
CCOc1cc(-c2nc(-c3ccccc3OC)no2)cc(OCC)c1OCC,80*,-80,/,1,11,-6
SMILES,SR-BI HDL uptake,SR-BI uptake up,XiGFP reactiv,NSD2 inh,sPLA2-III inh,ARNT TACC3 PPI
COc1ccc(/C(C)=N/Nc2nc(C)cc(-c3ccccc3)n2)cc1,/,/,0,-1,-3,/
COc1ccc(C=NN=C2c3ccccc3-c3ccccc32)cc1OC,79*,-79,0,-2,-6,10
CC(=O)C1=C(c2ccccc2)N(C(C)=O)n2c(C)nnc2S1,-12,12,0,8,9,35*
CCOc1cc(N2CCOCC2)c(OCC)cc1NC(=O)c1oc2ccccc2c1C,70,-70,0,2,-3,-3
CC1CCC/C(=C\Nc2ccc(O)cc2)C1=O (centres undefined),-2,2,/,8,4,21*
CSc1nnc2c(n1)OC=Nc1ccc(Br)cc1-2,-1,1,0,4,14,0
Cc1ccc(C(=O)N/C(=C/c2ccc(-c3ccc([N+](=O)[O-])cc3)o2)C(=O)NCCCN(C)C)cc1,/,/,62*,5,10,15
CC1(C)OC2OC(C(=O)N/N=C/c3cc(Br)ccc3O)C3OC(C)(C)OC3C2O1 (centres undefined),/,/,0,-3,-13,60*
O=C(NCCN1CCNCC1)c1ccccc1O,/,/,0,-1,8,/
CCOc1cc(/C=N\NC(=O)c2ccc(NC(=O)C(C)(C)C)cc2)ccc1OC(=O)c1cccc(C)c1,23,-23,/,1,0,-7
COc1ccc(NC(=O)C/C(C)=N/NC(=O)C2CCCCC2)c([N+](=O)[O-])c1,/,/,1,-3,0,5
CCN(CC)S(=O)(=O)c1cc(NC(=O)c2ccc(Br)s2)ccc1C,75*,-75,0,1,-22,3
C[C@@H]1CN([C@H](C)CO)C(=O)c2cc(C#C[C@@H](C)O)cnc2O[C@H]1CN(C)CC1CCCC1,/,/,0,/,/,-6
CNC[C@@H]1OCCCC[C@@H](C)Oc2ccc(NC(=O)C3CCCCC3)cc2C(=O)N([C@H](C)CO)C[C@H]1C,/,/,0,/,/,1
Cc1nnc(NC(=O)c2ccc3ccccc3c2)o1,5,-5,/,3,-6,52*
O=C(NCCCO)/C(=C/c1ccc(-c2cccc([N+](=O)[O-])c2)o1)NC(=O)c1ccccc1,-19,19,0,2,1,1
O=C(CCSc1nc(-c2ccccc2)c(-c2ccccc2)o1)N1CCCCC1,/,/,0,0,-5,/
O=c1[nH][nH]cc1C=Nc1ccc(Cl)cc1Cl,-24,24,0,10,1,-3
CCN1c2ccccc2N(C)C1(C)c1ccccc1 (centres undefined),4,-4,/,63*,/,64*
COc1ccc(C(=O)c2[nH]c(N)c(C(N)=O)c2-c2ccc(OC)c(OC)c2)cc1,/,/,0,/,1,/
